# RGS4 act: RGS4 potentiation or activation | B-score at 10 µM | HEK293 M3R/inducible RGS4, carbachol calcium flux Fluo4; active compounds read low | actives 0.92% (n = 310,000);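 active means B-score of the integrated calcium signal more than 4 SD below the library mean, with starting fluorescence not abnormally high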;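 further: negative B-score means reduced calcium response which marks RGS4 activation or potentiation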
#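 System – HEK293 FlpIn-TREx cells, stable M3R, doxycycline-inducible RGS4 · Reagent – ECmax carbachol challenge · Times – compound preincubation 20 min at room temperature before agonist · Technique – Fluo4 fluorescence kinetic imaging of calcium · Measure – B score of integrated Fluo4 ratio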
# RGS4 block: human RGS4 inhibition | P49798 | HEK293 M3R/RGS4 inducible, Fluo-4 calcium flux; active compounds read high; triggered by carbachol at its EC20 | B-score at 10 µM | actives 0.45% (n = 310,000) | AID 463165;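 active means B-score, a plate-corrected calcium signal, over three deviations above library mean, with baseline fluorescence within five deviations of library mean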;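 further: RGS4 expression induced by doxycycline in cells with stable M3 receptor; B-score is computed from the integrated fluorescence ratio over baseline after carbachol; higher B-score means a larger calcium signal and so more RGS4 inhibition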
# Target sequence (P49798 whole entry, looked up): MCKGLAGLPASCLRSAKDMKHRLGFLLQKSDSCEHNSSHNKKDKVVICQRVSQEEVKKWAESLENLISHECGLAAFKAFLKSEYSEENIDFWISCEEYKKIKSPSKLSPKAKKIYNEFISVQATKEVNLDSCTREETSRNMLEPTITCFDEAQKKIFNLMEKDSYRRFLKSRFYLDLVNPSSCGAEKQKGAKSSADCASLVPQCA
# MrgX1 ag: human MrgX1 receptor agonism, primary screen; MrgX1-HEK293 cells, Fluo-4 calcium fluorescence, agonist mode; active compounds read high; B-score at 10 µM; actives 0.44% (n = 310,000);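 active means calcium response B-score plate-corrected fluorescence ratio at least 3 library SD, with starting fluorescence B-score inside 5 SD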
# Target sequence (Q96LB2 whole entry, looked up): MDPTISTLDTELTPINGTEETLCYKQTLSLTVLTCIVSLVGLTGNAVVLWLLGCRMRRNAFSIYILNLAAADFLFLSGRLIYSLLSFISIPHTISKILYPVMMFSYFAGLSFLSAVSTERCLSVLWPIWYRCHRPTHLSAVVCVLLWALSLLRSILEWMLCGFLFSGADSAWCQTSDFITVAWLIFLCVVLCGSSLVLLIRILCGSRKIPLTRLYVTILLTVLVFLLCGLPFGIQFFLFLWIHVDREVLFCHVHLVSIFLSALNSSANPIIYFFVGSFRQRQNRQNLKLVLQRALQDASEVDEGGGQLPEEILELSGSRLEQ
#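 Material – MrgX1-expressing HEK293 cells · Input – 15,000 cells seeded per well · Dosing – compound as first of three additions · Times – overnight seeding, then 1 h dark dye loading · Measured by – kinetic Fluo-4 NW fluorescence of intracellular calcium · Read-out – B-scored fluorescence response ratio · Benchmarks – positive and negative control wells on each plate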
# MrgX1 PAM: allosterically activates human MrgX1 receptor signaling; B-score at 10 µM; Q96LB2; MrgX1-HEK293, Fluo-4 calcium flux, FDSS; active compounds read high; AID 588675; actives 0.63% (n = 310,000);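 active means plate-corrected calcium response at least 3 library SD above typical, normal starting fluorescence, not activating the receptor alone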;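 further: compound read alongside a low EC10 to EC30 dose of BAM8-22 agonist; peak minus trough fluorescence over baseline measured at the second addition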
# MrgX1 antagonist: human MrgX1 receptor antagonism, primary screen; actives 1.3% (n = 310,000); MRGX1-HEK293 calcium flux, Fluo-4, BAM8-22 antagonism; active compounds read low; Q96LB2; B-score at 10 µM;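 active means calcium-response B-score plate-corrected more than 3 library SD below zero, starting fluorescence within 5 deviations, no agonist response on first addition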;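 further: peak minus trough fluorescence over baseline after final BAM8-22 challenge near maximal dose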
# Numbers without * were called inactive; i = inactive; . = not tested or not shown. This is a sample that favours compounds with a hit; in the whole collection about 3.5% have one here.
SMILES,RGS4 act,RGS4 block,MrgX1 ag,MrgX1 PAM,MrgX1 antagonist
CN1CCN(CCCNC(=O)c2ccc(/C=C3\Oc4ccccc4N(Cc4ccccc4F)C3=O)cc2)CC1,-8.3*,i,i,i,i
CCCCc1ccc(/C=C2\C(=O)c3ccccc3C(O)=C2C(=O)OCC)cc1,i,i,i,i,-10*
CC#CC(=O)N1CCC(CO)(CCc2ccccc2)CC1,i,i,i,i,i
CCOc1cc(-c2nnc(NC(=O)c3ccco3)o2)cc(OCC)c1OCC,i,i,i,i,-4.9*
COc1ccc(/C=C/C(=O)NCC2COc3ccccc3O2)cc1OC (configuration not stated),i,i,i,i,-7.1*
CC1=C(C)/C(=N\OS(=O)(=O)c2ccc(C)cc2)C=CC1=O,.,.,i,i,-5.2*
O=[N+]([O-])c1ccc(O)c(/C=N/NC2=NS(=O)(=O)c3ccccc32)c1,i,i,i,8.5*,i
CCSc1nnc(NC(=O)CCC2CCCCC2)s1,i,i,i,i,i
Cc1ccccc1NC(=O)c1cccc(N2C(=O)C3C4CC(C(Br)C4Br)C3C2=O)c1 (configuration not stated),i,i,i,i,i
Cc1ccc2c(c1)C1(C)C(C(C)(C)N2C=O)C1(Cl)Cl (configuration not stated),i,i,i,13*,i
CCn1c(=S)sc2c(=O)n(-c3ccccc3)c(SC)nc21,i,i,i,7.7*,i
CCOc1cccc(NC(=O)/C(C#N)=C\c2cn(CC(=O)O)c3ccccc23)c1,i,i,i,i,i
Cc1cccc(C(=O)OC(C)C(=O)NC(=O)NC2CCCCC2)c1O (configuration not stated),i,i,i,i,i
CCN(CC)S(=O)(=O)c1ccc(Cl)c(C(=O)Oc2cccc(-c3cnc4ccccc4n3)c2)c1,-7.1*,i,i,i,i
CCOC(=O)C1=C(O)c2ccccc2C(=O)/C1=C\c1ccc(C)cc1,.,.,28*,i,i
Cc1ccc(CSCCNC(=O)CN(c2cccc([N+](=O)[O-])c2)S(C)(=O)=O)cc1,i,i,i,9.9*,i
COc1cc(/C=C2/SC(=S)N(CC3CCCO3)C2=O)ccc1O (configuration not stated),i,i,i,i,-8.6*
Cc1cc(NC(=O)C2CCN(C(=O)c3ccco3)CC2)ccc1Br,i,i,i,i,i
COc1ccc(/C=C2\SC(=O)NC2=S)cc1OC,i,i,63*,i,i
COC(=O)c1ccc(CN(C(C)=O)c2ccccc2)o1,-7.3*,i,i,i,i
NC(=O)c1ccccc1OCC(=O)N1CCc2ccccc2C1,i,i,i,i,i
CCN1C(=O)/C(=C\c2ccc(-c3cccc(C(=O)OC)c3)o2)SC1=Nc1ccc(C(=O)O)cc1,i,i,i,i,-6.5*
O=C(On1c(-c2ccccc2)nc2ccccc2c1=O)c1ccco1,-8.1*,i,i,i,i
CC(C)(C)C(=O)C(Cl)C(=O)Nc1ccccc1 (configuration not stated),i,45*,i,i,i
Cc1cccc2cc(C(c3nnnn3CC3CCCO3)N3CCc4ccccc4C3)c(=O)[nH]c12 (configuration not stated),.,.,i,i,-5.1*
SMILES,RGS4 act,RGS4 block,MrgX1 ag,MrgX1 PAM,MrgX1 antagonist
COc1ccccc1C(CNC(=O)C1CC(=O)N(Cc2ccc(C)cc2)C1)N1CCCC1 (configuration not stated),i,i,i,i,i
O=S(=O)(NCc1ccc(F)cc1)c1ccc(-n2cnnn2)cc1,i,i,i,i,i
N#CC1=C(N)Oc2cc(N)ccc2C1c1ccc(Cl)cc1 (configuration not stated),i,i,i,i,i
Cc1cccc(OCC(=O)Nc2nccs2)c1C,i,i,i,i,i
O=[N+]([O-])c1cc([N+](=O)[O-])c(Oc2ccc(F)cc2)cc1NN1CCCCC1,i,i,i,i,i
O=C(N1CCOCC1)N1CCN(C(c2ccccc2)c2ccccc2)CC1,i,i,i,i,i
Cc1cc(C)n2nc(SCC(=O)Nc3c(C)n(C)n(-c4ccccc4)c3=O)nc2n1,i,i,i,i,-4.6*
CCCC(C)NC(=O)COC(=O)c1cccc(NS(C)(=O)=O)c1 (configuration not stated),i,i,i,i,i
COc1cc(OC)c(/C=N/NC(=O)c2ccncc2)c(OC)c1,i,i,i,i,i
CCCCn1c(N)c(N(CCOC)C(=O)c2ccc(F)c(S(=O)(=O)N3CCOCC3)c2)c(=O)[nH]c1=O,i,i,i,i,i
C[n+]1ccccc1/C=C/c1cc(Br)ccc1O,-8.5*,i,i,i,i
COc1cccc(N2C(=NC(=O)c3ccccc3)SC3CS(=O)(=O)CC32)c1 (configuration not stated),i,i,i,i,i
O=C(Nc1ccc(C(=O)O)cc1)/C(=C\C=C\c1ccccc1)NC(=O)c1cccc(Br)c1,i,i,i,i,i
CC(C)c1ccc(C(=O)N/N=C/c2cccc(Cl)c2Cl)cc1,i,i,i,6.5*,i
O=C(N/N=C/c1cccc(OC(=O)c2ccccc2Cl)c1)c1cccnc1,-7.7*,i,i,i,i
CC(=O)c1ccc(OC(=O)c2ccc(-n3nc(C)cc3C)cc2)cc1,i,i,i,i,i
COc1ccc(C(=O)Nc2ccnn2C2CCN(Cc3ccccn3)CC2)cc1,i,i,i,i,i
Cc1ccc(N=C2C(=O)Nc3ccccc32)cc1,i,i,42*,i,i
CCN(CC(=O)Nc1ccc2c(c1)OCCO2)C(=O)c1ccc(C(F)(F)F)cc1,i,i,i,i,i
Cc1c(CCO)c(=O)[nH]n1S(=O)(=O)c1ccc(Cl)cc1Cl,i,i,i,i,i
O=C1/C(=N/n2cnnc2)c2ccccc2N1Cc1ccccc1,i,i,45*,i,i
N=C1/C(=C\c2ccc(OC(=O)c3ccccc3)cc2)C(=O)N=C2SC(N3CCOCC3)=NN12,i,i,i,i,-7.9*
Cc1ccc2oc(C(=O)NCc3ncc(C)[nH]3)c(C)c2c1,i,i,i,i,i
COc1cc(N2CCCC2)c(OC)cc1/C=C(/C#N)c1ccc(Br)cc1,i,i,i,i,-4.6*
